Key:
[1] = Selectivity index, ratio of EC50 for human MRC5 cells to EC50 for antitrypanosomal activity against Trypanosoma brucei rhodesiense; format: toxicity; conditions: read-out: Ratio EC50
Method in brief: (§1)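 Selectivity index is the MRC-5 EC₅₀ divided by the parasite EC₅₀.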

Trypanosoma cruzi = assay: Antitrypanosomal activity against Trypanosoma cruzi Tulahuen CL2 infected in human MRC5 cells assessed as inhibition of parasite growth incubated for 7 days by chlorophenol red-fl-D-galactopyranoside based spectrophotometric analysis; format: functional, organism-based; conditions: Tulahuen CL2, MRC5, 168 h
Method in brief: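 T. cruzi Tulahuen CL2 β-galactosidase strain was maintained on MRC-5_SV2 cells. Wells held 4×10³ cells plus 4×10⁴ parasites with a 10-point 4-fold compound series, final DMSO <1%. After 7 days at 37 °C, 5% CO₂, substrate was added and absorbance read at 540 nm after 4 h at 37 °C. IC₅₀ was taken from % reduction versus infected and uninfected controls.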

[2] = test system: Trypanosoma brucei brucei; assay: Antitrypanosomal activity against Trypanosoma brucei brucei assessed as parasite growth inhibition; format: functional, organism-based
Macrophage = assay: Cytotoxicity against mouse primary macrophage cells assessed as reduction in cell viability; format: cell-based
Method in brief: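 Macrophage toxicity was scored microscopically within the L. infantum assays, using cell detachment, lysis and granulation. At least 500 cells over adjacent fields were scored semi-quantitatively, and CC₅₀ was taken from % reduction in normal cells versus untreated controls.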

Leishmania infantum = assay: Antileishmanial activity against Leishmania infantum MHOM/MA(BE)/67 infected in mouse primary peritoneal macrophages treated 2 hrs post-infection and incubated for 5 days by Giemsa staining based microscopic analysis; format: functional, organism-based; conditions: MHOM/MA(BE)/67, Peritoneal macrophage
Method in brief: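 Peritoneal macrophages from mice, harvested 2 days after 2% potato starch stimulation, infected after 48 h with L. infantum in supplemented RPMI-1640 with 5% FCS. Compounds were added 2 h post-infection as a 10-point 4-fold dilution series, final DMSO <1%, and incubated 5 days at 37 °C, 5% CO₂. Amastigotes per macrophage were counted after 10% Giemsa staining, and IC₅₀ was taken from % reduction versus untreated-infected controls.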

MRC5 = assay: Cytotoxicity against human MRC5 cells assessed as reduction in cell viability after 3 days by resazurin dye based fluorimetric analysis; conditions: MRC5, 72 h
Method in brief: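 MRC-5_SV2 cells, 1.5×10⁵ cells/mL in MEM with Earl's salts, L-glutamine, NaHCO₃ and 5% inactivated FCS, were exposed 3 days at 37 °C, 5% CO₂ to a 10-point 4-fold dilution series, final DMSO <1%. Resazurin was added for 4 h, fluorescence read at ex 550/em 590 nm, and IC₅₀ derived versus untreated and medium controls.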

[3] = test system: Trypanosoma brucei rhodesiense; assay: Antitrypanosomal activity against Trypanosoma brucei rhodesiense assessed as parasite growth inhibition; format: functional, organism-based
[4] = Selectivity index, ratio of EC50 for human MRC5 cells to EC50 for antitrypanosomal activity against Trypanosoma brucei brucei; format: toxicity; conditions: read-out: Ratio EC50; method in brief: as §1
[5] = Selectivity index, ratio of EC50 for cytotoxicity against mouse primary macrophage to EC50 for antileishmanial activity against Leishmania infantum MHOM/MA(BE)/67 infected in mouse primary peritoneal macrophages; format: toxicity; conditions: read-out: Ratio EC50
[6] = Selectivity index, ratio of EC50 for cytotoxicity against human MRC5 cells to EC50 for antitrypanosomal activity against Trypanosoma cruzi Tulahuen CL2 infected in human MRC5 cells; format: toxicity, cell-based; conditions: read-out: Ratio EC50; method in brief: as §1

EC50 [2]	EC50 (Leishmania infantum)	EC50 [3]	Compound	selectivity ratio [1]	EC50 (Trypanosoma cruzi)	EC50 (Macrophage)	EC50 (MRC5)	selectivity ratio [4]	selectivity ratio [5]	selectivity ratio [6]
2.02 µM	27.3 µM	2.06 µM	Nc1ncnc2c1c(C(F)(F)F)cn2[C@@H]1O[C@H](CO)[C@@H](F)[C@H]1O	3	3.17 µM	32 µM	7.01 µM	3	1	–
> 64 µM	> 64 µM	> 64 µM	COc1nc(N)nc2c1c(Br)cn2[C@@H]1O[C@H](CO)[C@@H](F)[C@H]1O	–	> 64 µM	> 64 µM	> 64 µM	–	–	–
7.23 µM	5.34 µM	3.61 µM	Cc1cc(-c2cn([C@@H]3O[C@H](CO)[C@H](F)[C@H]3O)c3ncnc(N)c23)ccc1Cl	6	0.75 µM	8 µM	20.9 µM	3	1	28
0.47 µM	1.75 µM	0.16 µM	Nc1ncnc2c1c(F)cn2[C@@H]1O[C@H](CO)[C@@H](F)[C@H]1O	27	0.25 µM	2 µM	5.49 µM	9	–	22
16.2 µM	22.6 µM	14.1 µM	Nc1ncnc2c1c(-c1ccc(F)cc1)cn2[C@@H]1O[C@H](CO)[C@H](F)[C@H]1O	> 5	1.45 µM	32 µM	> 64 µM	> 4	1	> 44
8.64 µM	> 64 µM	51.6 µM	COc1ncnc2c1c(Br)cn2[C@@H]1O[C@H](CO)[C@@H](F)[C@H]1O	1	> 64 µM	> 64 µM	> 64 µM	7	–	–
0.81 µM	39.3 µM	0.34 µM	C=Cc1cn([C@@H]2O[C@H](CO)[C@@H](F)[C@H]2O)c2ncnc(N)c12	59	0.65 µM	> 64 µM	20.2 µM	25	> 1	31
10.5 µM	2.03 µM	0.38 µM	N#Cc1cn([C@@H]2O[C@H](CO)[C@@H](F)[C@H]2O)c2ncnc(N)c12	3	9.66 µM	2 µM	1.32 µM	–	< 1	< 1
–	7.47 µM	–	CCCCCCCCCCCCCCCCOP(=O)([O-])OCC[N+](C)(C)C [MILTEFOSINE]	–	–	–	–	–	–	–
> 64 µM	> 64 µM	> 64 µM	COc1nc(N)nc2c1ccn2[C@@H]1O[C@H](CO)[C@@H](F)[C@H]1O	–	> 64 µM	> 64 µM	> 64 µM	–	–	–
–	–	–	O=C(Cn1ccnc1[N+](=O)[O-])NCc1ccccc1 [BENZNIDAZOLE]	–	2.02 µM	–	–	–	–	–
> 64 µM	> 64 µM	> 64 µM	O=c1[nH]cnc2c1ccn2[C@@H]1O[C@H](CO)[C@@H](F)[C@H]1O	–	> 64 µM	> 64 µM	> 64 µM	–	–	–
0.04 µM	> 64 µM	0.0063 µM	Nc1ncnc2c1ccn2[C@@H]1O[C@H](CO)[C@H](F)[C@H]1O	> 10100	> 64 µM	> 64 µM	> 64 µM	> 1590	–	–
> 64 µM	> 64 µM	> 64 µM	Nc1nc2c(ccn2[C@@H]2O[C@H](CO)[C@@H](F)[C@H]2O)c(=O)[nH]1	–	> 64 µM	> 64 µM	> 64 µM	–	–	–
0.03 µM	–	–	Cc1ccc(C(=O)Nc2ccc(S(=O)(=O)O)c3cc(S(=O)(=O)O)cc(S(=O)(=O)O)c23)cc1NC(=O)c1cccc(NC(=O)Nc2cccc(C(=O)Nc3cc(C(=O)Nc4ccc(S(=O)(=O)O)c5cc(S(=O)(=O)O)cc(S(=O)(=O)O)c45)ccc3C)c2)c1 [SURAMIN]	–	–	–	–	–	–	–
42 µM	46.9 µM	> 64 µM	Nc1nc2c(ncn2[C@@H]2O[C@H](CO)[C@@H](F)[C@H]2O)c(=O)[nH]1	–	34.6 µM	> 64 µM	42 µM	–	> 1	1
> 64 µM	> 64 µM	> 64 µM	Nc1nc(N)c2ncn([C@@H]3O[C@H](CO)[C@@H](F)[C@H]3O)c2n1	–	> 64 µM	> 64 µM	> 64 µM	–	–	–
0.031 µM	0.37 µM	0.028 µM	Nc1ncnc2c1c(Br)cn2[C@@H]1O[C@H](CO)[C@@H](F)[C@H]1O	1150	0.041 µM	1.02 µM	32 µM	–	3	779
> 64 µM	> 64 µM	> 64 µM	O=c1[nH]cnc2c1c(Br)cn2[C@@H]1O[C@H](CO)[C@@H](F)[C@H]1O	–	> 64 µM	> 64 µM	> 64 µM	–	–	–
> 64 µM	> 64 µM	> 64 µM	O=c1[nH]cnc2c1c(-c1ccccc1)cn2[C@@H]1O[C@H](CO)[C@@H](F)[C@H]1O	–	> 64 µM	> 64 µM	> 64 µM	–	–	–
> 64 µM	> 64 µM	> 64 µM	O=c1[nH]cnc2c1c(F)cn2[C@@H]1O[C@H](CO)[C@@H](F)[C@H]1O	–	> 64 µM	> 64 µM	> 64 µM	–	–	–
20.5 µM	> 64 µM	21.3 µM	CCc1cn([C@@H]2O[C@H](CO)[C@@H](F)[C@H]2O)c2ncnc(N)c12	2	> 64 µM	> 64 µM	40.3 µM	2	–	< 1
> 64 µM	> 64 µM	> 64 µM	O=c1[nH]cnc2c1c(Cl)cn2[C@@H]1O[C@H](CO)[C@@H](F)[C@H]1O	–	> 64 µM	> 64 µM	> 64 µM	–	–	–
16 µM	> 64 µM	1.57 µM	OC[C@H]1O[C@@H](n2cc(Br)c3c(O)ncnc32)[C@H](O)[C@H]1F	> 41	> 64 µM	> 64 µM	> 64 µM	> 4	–	–
> 64 µM	> 64 µM	> 64 µM	O=c1[nH]cnc2c1ncn2[C@@H]1O[C@H](CO)[C@@H](F)[C@H]1O	–	4.28 µM	> 64 µM	> 64 µM	–	–	> 15
33.5 µM	> 64 µM	35.2 µM	COc1ncnc2c1ncn2[C@@H]1O[C@H](CO)[C@@H](F)[C@H]1O	2	30.1 µM	> 64 µM	> 64 µM	2	–	> 2
> 64 µM	> 64 µM	> 64 µM	O=c1[nH]cnc2c1c(I)cn2[C@@H]1O[C@H](CO)[C@@H](F)[C@H]1O	–	> 64 µM	> 64 µM	> 64 µM	–	–	–
